# Test results published in ChEMBL document CHEMBL1130352, “3-[[(4-Aryl-1-piperazinyl)alkyl]cyclohexyl]-1H-indoles as dopamine D2 partial agonists and autoreceptor agonists” (J Med Chem, 1997).
# pKi: −log10 of the molar value. Active and inactive are the calls of the source. The calls are words filed in the database; no cut-off is given here.
# Key:
# Rattus norvegicus [1] = species: Rattus norvegicus; experiment: Inhibition of spontaneous locomotor activity after peroral injection into rat; assay type: functional
# Outline: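 Rats dosed orally before a 30 min test in darkened cylindrical photobeam chambers. Percent inhibition of activity relative to vehicle-treated rats; ED50 with 95% confidence range from three to six doses, 6–18 animals per dose.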
# Rattus norvegicus [2] = experiment: Percent reversal of DOPA levels in the striatum of gamma-butyrolactone-treated rats at 10 mg/kg by intraperitoneal route; assay type: functional
# Outline: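 Male Long Evans rats received 10 mg/kg ip 1 h before sacrifice, with GBL (750 mg/kg ip) and NSD 1015 (100 mg/kg ip) 30 min before sacrifice. Striatal DOPA was quantified by HPLC-electrochemical detection and expressed as percent reversal between GBL + NSD 1015 (0%) and vehicle + NSD 1015 (100%) controls; n = 4-5 rats.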
# D(2) dopamine receptor [3] = biological target: T1, D(2) dopamine receptor (Rattus norvegicus, UniProt P61169); experiment: In vitro binding affinity for dopamine receptor D2 on rat striatal membranes by [3H]spiperone displacement.; set-up: species or system Striatum, Membrane
# Outline: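 Displacement of [3H]spiperone (0.2 nM final) from rat striatal membranes; nonspecific binding defined with 1 μM (+)-butaclamol. IC50 determined, reported as Ki.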
# Mus musculus [4] = experiment: In vivo inhibition of locomotor activity in mice following i.p. administration.; assay type: functional; details: ip
# Outline: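 Mice dosed ip, then immediately tested for 1 h in darkened cylindrical photobeam chambers. Activity expressed as percent inhibition versus vehicle-treated mice. ED50 with 95% confidence range from three to six doses, 6–18 animals per dose.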
# Rattus norvegicus [5] = experiment: Inhibition of spontaneous locomotor activity after intraperitoneal injection into rat at 30 mg/kg; assay type: functional; details: ip
# Rattus norvegicus [6] = experiment: Inhibition of spontaneous locomotor activity after intraperitoneal injection into rat at 3 mg/kg; assay type: functional; details: ip
# D(3) dopamine receptor = D(3) dopamine receptor (Homo sapiens, UniProt P35462); experiment: In vitro binding affinity towards human recombinant Dopamine receptor D3 receptor expressed in CHO-K1 cells was determined using [3H]spiperone as radioligand
# D(4) dopamine receptor = biological target: T2, D(4) dopamine receptor (Homo sapiens, UniProt P21917); experiment: In vitro binding affinity towards human recombinant Dopamine receptor D4 expressed in CHO-K1 cells was determined using [3H]spiperone as radioligand; assay type: cell-based
# T2 sequence (P21917 whole entry): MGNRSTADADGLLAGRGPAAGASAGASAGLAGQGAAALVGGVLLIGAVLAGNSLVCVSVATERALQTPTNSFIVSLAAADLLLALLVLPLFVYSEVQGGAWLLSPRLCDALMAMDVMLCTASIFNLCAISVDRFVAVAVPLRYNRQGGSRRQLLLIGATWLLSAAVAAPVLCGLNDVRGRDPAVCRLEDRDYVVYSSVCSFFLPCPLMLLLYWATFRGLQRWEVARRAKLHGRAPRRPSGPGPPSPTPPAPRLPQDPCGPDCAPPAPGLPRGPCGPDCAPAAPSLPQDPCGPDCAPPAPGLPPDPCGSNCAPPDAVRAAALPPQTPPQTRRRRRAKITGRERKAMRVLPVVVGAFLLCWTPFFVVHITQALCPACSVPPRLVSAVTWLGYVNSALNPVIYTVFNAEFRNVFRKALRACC
# Outline: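 CHO K1 cells stably transfected with human recombinant DA D4.2 receptor subtype; membranes incubated with [3H]spiperone (0.2 nM final); Ki values determined.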
# [7] = Decrease in squirrel monkey striatal dopamine overflow measured via in vivo microdialysis after administering a dose of 3 mg/kg intraperitoneally; assay type: functional; set-up: scale not given: the % may be the effect or the level left; details: route intraperitoneal
# [8] = Inhibition of sidman avoidance in squirrel monkey after peroral administration; assay type: functional; details: po
# Outline: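 Squirrel monkeys dosed orally; conditioned (Sidman) avoidance recorded for 6 h. Effect expressed as percent avoidance responding relative to control performance over the 4 h of peak effect; ED50 in mg/kg po.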
# Rattus norvegicus [9] = experiment: Decrease in dopamine neuronal firing rate in rats after intraperitoneal injection of 2.5 mg/kg; assay type: functional; set-up: scale not given: the % may be the effect or the level left
# Rattus norvegicus [10] = experiment: Stereotypy in rats (intraperitoneal); assay type: functional; details: ip
# Outline: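 A trained observer rated rats for repetitive sniffing, licking and gnawing, 30 s per rat; a behaviour counted only if continuously present for at least 15 s. Rats observed 1 h after the test compound, then given the D1 agonist SKF 38393 and observed for another hour.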
# D(2) dopamine receptor [11] = biological target: T1, D(2) dopamine receptor; experiment: Binding affinity was determined in vitro on rat striatum using [3H]N-propylnorapomorphine against Dopamine receptor D2; assay type: tissue-based
# Outline: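 Rat striatal membranes; [3H]-NPA agonist radioligand at 0.35 nM final, labelling high-affinity state D2 sites; nonspecific binding defined with 2 μM (+)-butaclamol. IC50 determined by displacement, reported as Ki (nM).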
# Mus musculus [12] = experiment: Inhibition of apomorphine-induced climbing in mice after intraperitoneal injection; assay type: functional; details: ip
# Outline: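 Mice received apomorphine 1 mg/kg sc and returned to cages. Test compound or vehicle given ip 5 min later, and climbing scored 10 min after that; ED50 in mg/kg ip.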
# Rattus norvegicus [13] = species: Rattus norvegicus; experiment: Compound was evaluated for ability to reverse gamma-butyrolactone (GBL)-induced sunthesis of DOPA in rat corpus striatum; assay type: functional
# Outline: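 Male Long Evans rats dosed 1 h before sacrifice; GBL 750 mg/kg ip plus NSD 1015 100 mg/kg ip given 30 min before sacrifice. Striatal DOPA measured by HPLC with electrochemical detection. ED50 read graphically as the dose giving 50% reversal of the GBL-induced rise in DOPA accumulation; 0% = GBL + NSD 1015, 100% = vehicle + NSD 1015.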
# Rattus norvegicus [14] = experiment: Decrease of rat striatal dopamine overflow after intraperitoneal injection of 10 mg/kg measured via in vivo microdialysis; assay type: functional; set-up: scale not given: the % may be the effect or the level left
# Outline: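 Adult male Sprague-Dawley rats (200-250 g) under urethane in a stereotaxic frame, with a 4 mm probe in striatum perfused with artificial CSF at 2 μL/min. Dialysate collected every 20 min and assayed for catecholamines by HPLC-electrochemical detection, after 10 mg/kg ip; n = 4.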
# Rattus norvegicus [15] = species: Rattus norvegicus; experiment: Inhibition of spontaneous locomotor activity after peroral injection into rat; Stimulation of locomotory activity; assay type: functional, organism-based
# Rattus norvegicus [16] = experiment: Percent reversal of DOPA synthesis in the striatum of gamma-butyrolactone-treated rats at 10 mg/kg by intraperitoneal route; Increase; assay type: functional, organism-based; set-up: dose 10 mg/kg
# Outline: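 Male Long Evans rats given compound ip 1 h before sacrifice; GBL (750 mg/kg ip) plus NSD 1015 (100 mg/kg ip) 30 min before sacrifice. Striatal DOPA measured by HPLC with electrochemical detection. Result given as percent reversal between the GBL + NSD 1015 control (0%) and the vehicle + NSD 1015 control (100%); n = 4–5 animals.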
# T1 sequence (P61169 whole entry): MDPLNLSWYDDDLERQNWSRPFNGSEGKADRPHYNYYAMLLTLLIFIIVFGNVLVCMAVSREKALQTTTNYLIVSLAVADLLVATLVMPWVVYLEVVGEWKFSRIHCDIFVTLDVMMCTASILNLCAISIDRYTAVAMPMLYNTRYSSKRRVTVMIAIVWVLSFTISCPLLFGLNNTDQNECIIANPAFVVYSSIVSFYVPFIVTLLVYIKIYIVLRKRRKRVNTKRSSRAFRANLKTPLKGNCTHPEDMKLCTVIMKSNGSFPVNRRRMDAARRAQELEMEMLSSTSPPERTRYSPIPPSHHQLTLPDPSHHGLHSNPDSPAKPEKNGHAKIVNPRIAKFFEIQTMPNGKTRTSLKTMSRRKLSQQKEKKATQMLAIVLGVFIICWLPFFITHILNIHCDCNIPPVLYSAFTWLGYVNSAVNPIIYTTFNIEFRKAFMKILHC
# Chain of D(3) dopamine receptor (P35462 whole entry): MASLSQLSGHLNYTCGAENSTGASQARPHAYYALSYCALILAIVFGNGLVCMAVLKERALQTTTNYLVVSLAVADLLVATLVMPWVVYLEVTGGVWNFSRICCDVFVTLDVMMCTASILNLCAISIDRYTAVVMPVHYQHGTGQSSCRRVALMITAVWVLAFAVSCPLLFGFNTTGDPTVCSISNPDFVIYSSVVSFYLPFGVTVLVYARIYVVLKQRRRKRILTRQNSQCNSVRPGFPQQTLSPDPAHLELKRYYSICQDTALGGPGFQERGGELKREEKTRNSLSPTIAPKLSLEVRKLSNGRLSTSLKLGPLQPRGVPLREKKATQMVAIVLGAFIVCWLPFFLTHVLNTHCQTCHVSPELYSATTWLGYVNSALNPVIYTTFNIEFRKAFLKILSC
SMILES,ED50 (Rattus norvegicus [1]) [mg/kg],Reversal (Rattus norvegicus [2]) [%],pKi (D(2) dopamine receptor [3]),ED50 (Mus musculus [4]) [mg/kg],also measured
c1ccc(N2CCN([C@H]3CC[C@H](c4c[nH]c5ccccc54)CC3)CC2)nc1,13.7,38,6.34,1.2,–
COc1ccc2[nH]cc([C@H]3CC[C@H](CCN4CCN(c5ccccn5)CC4)CC3)c2c1,> 30,88,7.54,2.2,–
c1ccc(N2CCN(C[C@H]3CC[C@@H](c4c[nH]c5ccccc54)CC3)CC2)nc1,–,–,6.91,1.2,inhibition in vivo at 30 mg/kg (Rattus norvegicus [5]): 1.8%; inhibition in vivo at 3 mg/kg (Rattus norvegicus [6]): 57%
C1=C(c2cccs2)CCN(CC[C@H]2CC[C@H](c3c[nH]c4ccccc43)CC2)C1,–,–,6.20,11.6,–
Cn1cc([C@H]2CC[C@H](CCN3CCN(c4ccccn4)CC3)CC2)c2ccccc21,–,–,7.08,> 30,–
C1=C(c2c[nH]c3ccccc23)CCC(CCN2CCN(c3ccccn3)CC2)C1 (centres undefined),–,–,6.57,–,–
c1ccc(N2CCN(CC[C@H]3CC[C@H](c4c[nH]c5ccccc54)CC3)CC2)nc1,4.8,44,7.30,1.4,pKi (D(3) dopamine receptor): 7.54; pKi (D(4) dopamine receptor): 7.14; Activity [7]: 38%; ED50 [8]: 1 mg/kg; Activity (Rattus norvegicus [9]): 100%; ED50 (Rattus norvegicus [10]): > 24 mg/kg; pKi (D(2) dopamine receptor [11]): 8.59; ED50 (Mus musculus [12]): > 30 mg/kg; ED50 (Rattus norvegicus [13]): 6.6 mg/kg; Activity (Rattus norvegicus [14]): 33%
C1=C(c2ccccc2)CCN(CC[C@H]2CC[C@@H](c3c[nH]c4ccccc43)CC2)C1,–,5,7.55,10.5,–
c1ccc(N2CCN([C@H]3CC[C@@H](c4c[nH]c5ccccc54)CC3)CC2)nc1,–,–,–,> 30,–
Oc1ccc2[nH]cc(CCCCN3CC=C(c4ccccc4)CC3)c2c1 [ROXINDOLE],47.6,70,7.85,0.25,–
c1cnc(N2CCN(CC[C@H]3CC[C@H](c4c[nH]c5ccccc54)CC3)CC2)nc1,18.6,34,6.79,3.3,–
c1ccc(N2CCN(CC[C@H]3CC[C@@H](c4c[nH]c5ccccc54)CC3)CC2)nc1,12.2,60,6.86,4.7,–
Fc1ccc2[nH]cc([C@H]3CC[C@H](CCN4CCN(c5ccccn5)CC4)CC3)c2c1,–,100,6.96,9,ED50 (Rattus norvegicus [15]): Stimulant
c1ccc(N2CCN(C[C@H]3CC[C@H](c4c[nH]c5ccccc54)CC3)CC2)nc1,8.8,81,7.07,2.3,–
C1=C(c2ccccc2)CCN(CC[C@H]2CC[C@H](c3c[nH]c4ccccc43)CC2)C1,> 30,–,8.06,7.2,Reversal (Rattus norvegicus [16]): inactive
c1ccc(N2CCN(CC[C@H]3CC[C@H](c4c[nH]c5ccccc54)CC3)CC2)cc1,–,–,6.91,13.9,Reversal (Rattus norvegicus [16]): inactive
Oc1ccc2[nH]cc([C@H]3CC[C@H](CCN4CCN(c5ccccn5)CC4)CC3)c2c1,> 30,25,8.07,0.6,–
C1=C(c2ccccc2)CC[C@H](CCN2CCN(c3ccccn3)CC2)C1,–,–,6.39,–,–
Fc1ccc(N2CCN(CC[C@H]3CC[C@H](c4c[nH]c5ccccc54)CC3)CC2)cc1,–,–,6.19,> 30,–
